Measured values reported in the RNAGym collection of RNA variant scans (doi:10.1038/nmeth.2970).

B1: GFP aptamer (parent)
chain: GCUUCUGGACUGCGAUGGGAGCACGAAACGUCGUGGCGCAAUUGGGUGGGGAAAGUCCUUAAAAGAGGGCCACCACAGAAGC

Variants of: B1
Assay: HiTS-RAP
Details: with EGFP
Method in brief: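 Aptamer DNA templates carrying a T7 promoter and ter site were sequenced on an Illumina GAIIx flowcell, then transcribed in situ by T7 RNA polymerase and halted by GST-Tus (30 minutes, 37°C). Clusters were imaged after 30-minute room-temperature equilibration with EGFP-mOrange at 0.04 nM to 625 nM in fivefold steps. Intensities were decay-corrected, normalised to sequencing intensity and averaged per sequence. Kd came from weighted Hill fits per lane, geometrically averaged over three lanes, with non-rising sequences set to 125 nM.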

Variant | Kd
A27G A77G | 4.47 nM
G67U | 9.04 nM
C37U A77G | 2.53 nM
A15G | 4.76 nM
A15U | 10.3 nM
C10U C73U | 5.31 nM
G68U | 15.9 nM
G68C | 55.4 nM
G68A | 27.5 nM
G25A A28G | 5.89 nM
C13U A27G | 7.37 nM
U4A | 4.17 nM
U4C | 7.99 nM
C13U C74U | 17.4 nM
A27G C74U | 3.31 nM
A23G U31C | 3.06 nM
C58U | 1.21 nM
C58U C73U | 0.976 nM
A40G | 4.95 nM
A40C | ≥ 125 nM
C24U G33A | 5.72 nM
C13U U43C | 8.72 nM
C10U A28G | 4.55 nM
C57U | ≥ 125 nM
A27G A79G | 2.94 nM

Variant | Kd
A20U | ≥ 125 nM
G44A | 5.26 nM
C22U C58U | 12.7 nM
C10U U34C | 4.37 nM
C58U C70U | 4.84 nM
C10U C13U | 15.1 nM
U11C A27G | 3.8 nM
C70A | 79.2 nM
C32U U43C | 2.27 nM
A28G A79G | 3.44 nM
A77G | 4.77 nM
A77C | 15.3 nM
A77U | 10.8 nM
A27G G46A | 12.7 nM
A20G G30A | 30.3 nM
G65U | ≥ 125 nM
G65C | 35.3 nM
U42A | 31.8 nM
A28G A41G | 2.01 nM
A20G A27G | 4.69 nM
U11C A77G | 9.02 nM
A26G C70U | 0.997 nM
G55U | 9.31 nM
G55C | 50.8 nM
U34C A77G | 18 nM

Variant | Kd
G30U | 3.95 nM
C10U | 4.3 nM
G14U | 4.92 nM
A27G C70U | 17 nM
G8U | 5.56 nM
C74U | 6.27 nM
C74A | 28.9 nM
C58U C74U | 5.94 nM
G21C | 5.13 nM
G21A | ≥ 125 nM
G21U | 6 nM
C82A | 3.36 nM
C82U | 4.16 nM
C82G | 10.1 nM
G38C | 83.5 nM
C10U A77G | 36 nM
A28C | 6.92 nM
G30A C73U | 0.856 nM
C32U C74U | 11.9 nM
A27G A28G | 4.44 nM
A62G | 3.54 nM
A9G | 14.8 nM
A9C | 8 nM
A20G G44A | 13 nM
C76U | 37.1 nM

Variant | Kd
C76A | 13.6 nM
C10U C37U | 14.3 nM
G81U | 4.53 nM
G81A | 5.44 nM
A23C | 13.2 nM
U16C U59C | 7.5 nM
A66U | 8.88 nM
A66G | 11.2 nM
G69C | ≥ 125 nM
C24U C37U | 6.91 nM
G33C | ≥ 125 nM
A27G G33A | 5.11 nM
A27G C58U | 0.55 nM
A9G A27G | 21 nM
U6C | 8.4 nM
G14A C32U | 15.4 nM
C10U C29U | 3.83 nM
C22A | 13.8 nM
C22G | 29.1 nM
C22U | 9.58 nM
G8A G14A | 20.2 nM
A20G G25A | 10.8 nM
C24U G68A | 54.1 nM
A28G U60C | 13.9 nM
U47C C73U | 44.3 nM

Variant | Kd
C13U A26G | 2.37 nM
G50C | 67.7 nM
G50U | 12.3 nM
A27G A75G | 5.08 nM
C29G | 4.09 nM
G18A | ≥ 125 nM
C24G | 13.2 nM
C24U | 4.82 nM
U31A | 4.16 nM
G30A G33A | 27.8 nM
U60A | 1.71 nM
G35A | ≥ 125 nM
G35C | ≥ 125 nM
G35U | ≥ 125 nM
C32U | 4.26 nM
C32G | 4.95 nM
C32A | 3.24 nM
U56A | ≥ 125 nM
U56C | ≥ 125 nM
C73U C74U | 7.64 nM
G7U | 23.4 nM
G7A | 43.8 nM
G49A | 21.5 nM
G49U | 11.1 nM
C13U | 4.53 nM

Variant | Kd
G51C | ≥ 125 nM
U31C C58U | 1.14 nM
C5A | 8.09 nM
C5U | 4.3 nM
C5G | 5.26 nM
U16G | 2.69 nM
U11C A28G | 15.9 nM
G17U | 5.8 nM
U31C U43C | 1.5 nM
U3C | 4.42 nM
C13U A41G | 10 nM
A63U | ≥ 125 nM
A63G | 8.55 nM
A63C | ≥ 125 nM
U31C A40G | 4.07 nM
G36U | ≥ 125 nM
G36A | 63.3 nM
A20G A41G | 19.6 nM
A41G A77G | 7.24 nM
C71G | 37.3 nM
U59C | 16.6 nM
U59A | 10.1 nM
G48A | ≥ 125 nM
G48U | 21.3 nM
U42C A77G | 13.7 nM

Variant | Kd
A79G | 4.31 nM
A79U | 7.52 nM
C37U | 19.1 nM
C37G | 15.5 nM
A61U | 4.9 nM
A64G | ≥ 125 nM
C73A | 8.52 nM
C73U | 6.59 nM
A27G G30A | 2.45 nM
C29U C74U | 1.86 nM
A28G G68A | 32.8 nM
C22U A27G | 9.49 nM
A20G A23G | 1.51 nM
A75C | 26.6 nM
U34C C58U | 68.2 nM
A54U | ≥ 125 nM
A54G | 65.4 nM
A54C | ≥ 125 nM
A72C | ≥ 125 nM
A72G | 3.33 nM
